Source: PubChem BioAssay (several laboratories)
LGR2 antag – inhibitors of bursicon-induced LGR2 CRE-luciferase signal, primary screen, cell-based, HEK293, CRE-luciferase reporter, bursicon stimulation | Drosophila bursicon receptor LGR2 (rickets) | bursicon-stimulated, 4 h | inhibition, % at 9.99 µM | hit rate 0.35% among 380,000 | AID 720647, 2013;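 active means drop in luminescence signal, shown as inhibition above about 50% in the replicate tests, limit read from the data, passing the limit was not always enough; inconclusive means probably only some replicates passing the limit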;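 further: agonist challenge used bursicon conditioned medium at about half maximal strength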
TROY signal inh – inhibitors of TROY-driven NF-kB signaling, primary screen, Q293 LMP1-TROYcd cells, NF-kB luciferase, uHTS; hit rate 0.98% among 360,000; inhibition, % at 10 µM; Q293 LMP1-TROYcd NF-kB luciferase reporter, 4 h;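 active means compounds whose plate-normalised and pattern-corrected inhibition of the luciferase reporter signal at the single screening dose is 50% or more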
EWS-Fli block – EWS/Fli-driven NR0B1 reporter inhibitors, primary screen, A673 cells, NR0B1 luciferase, luminescence, MLPCN library; viability-normalised; inhibition, % at 12.6 µM; hit rate 0.67% among 350,000; AID 651661, 2012;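 active means mean inhibition of at least 50% after viability correction, with every replicate also passing that limit; inconclusive means mean reaches 50% but only one of two replicates passes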;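 further: firefly luciferase signal divided by Alamar Blue viability fluorescence both relative to DMSO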
FN deposition inh – inhibitors of fibronectin matrix deposition, primary screen, AH1F cells, Alexa488-fibronectin fluorescence, plate reader | AH1F fibroblasts, overnight | inhibition, % at 12.6 µM | hit rate 0.086% among 350,000;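 active means mean inhibition across replicates of 30% or more, regardless of how many single replicates reach that level; inconclusive means mean under 30% yet at least half of replicates reach 30%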
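Assay system: AH1F fibroblasts assembling fluorescent fibronectin matrix; Amount: 10000 AH1F cells per well; Buffer or medium: DMEM, 2% serum; Probe or stimulus: Alexa488-fibronectin, 24 nM final in well; Doses: single compound dose, delivered by pin transfer; Incubation: 1 h adhesion, overnight exposure; Measured by: fluorescence 485/525 nm; Read-out: fibronectin deposition inhibition.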
XiGFP reactiv – activators of inactive X chromosome reactivation, primary screen, imaging, XiGFP fibroblasts, GFP high-content imaging, set 2; AID 743238, 2013; activation, % at 7.58 µM; XiGFP mouse fibroblasts, % GFP-positive cells imaging, 3 d; cells co-treated with 5-aza-dC sensitizer; scaled so ellipticine positive control = 100%; hit rate 0.055% among 360,000;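 active means mean normalized replicate activation at least 10% and every replicate at or above 10%; inconclusive means only one of the two criteria met; inactive means mean below 10% and not all replicates reach 10%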
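System: XiGFP fibroblasts, SV40-immortalized. Medium: DMEM plus 5-aza-dC sensitizer. Doses: single point. Timing: 3 d treatment, 15 min room-temperature fixation. Control set: ellipticine 6 µM.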
TWEAK Fn14 block – inhibitors of TWEAK-Fn14 signaling, primary screen, luciferase reporter cells, uHTS; TWEAK-stimulated Fn14 reporter cells, luciferase luminescence, 8 h; inhibition, % at 10 µM; hit rate 2% among 360,000; in the data active means inhibition above about 50%
Hits are given with their value; i = inactive; ? = inconclusive; nt = no result given. Shown are actives, neighbours in structure and some others; about 2.3% of the full set was active somewhere.

SMILES	LGR2 antag	TROY signal inh	EWS-Fli block	FN deposition inh	XiGFP reactiv	TWEAK Fn14 block
Cc1ccc(S(=O)(=O)NC(CC(C)C)C(=O)NCC(c2ccco2)N2CCCCC2)cc1 (stereo unspecified)	nt	88	nt	nt	nt	104
CC1C/C(=C/c2ccncc2)C(=O)/C(=C/c2ccncc2)C1 (stereo unspecified)	103	66	78	i	i	100
O=C(Nc1nc2cc3c(cc2s1)OCO3)c1ccco1	71	56	64	i	i	90
N=c1cc(C2(O)CCCCC2)n2c(nc3ccccc32)s1	nt	i	nt	i	nt	64
O=C(COC(=O)c1ccccc1NCCO)NCC1CCCCC1	i	i	i	i	i	50.1
O=C(Nc1nc2c(F)cc(F)cc2s1)c1ccccn1	60	i	53	i	i	i
CCc1nc(N2[C@H](C#N)[C@H](c3ccccc3-c3ccccc3F)[C@H]2CO)sc1C	i	nt	i	i	i	nt
O=C(COC(=O)C1CC(=O)N(c2ccc3c(c2)OCCO3)C1)NC1CCCc2ccccc21 (stereo unspecified)	nt	i	nt	nt	nt	56
COc1ccc(-c2csc(N3CCN(c4cc(C)nc5ccccc45)CC3)n2)cc1OC	nt	i	i	i	i	52
CC(C)CC#Cc1cnc2c(c1)C(=O)N([C@H](C)CO)C[C@H](C)[C@H](CN(C)C(=O)CC1CC1)O2	i	nt	i	nt	i	nt
CCS(=O)(=O)N1CCC2(CC1)CN(C(=O)Cc1ccccn1)[C@H](CO)c1[nH]c3cc(OC)ccc3c12	i	nt	nt	nt	i	nt
CCc1nnc(NC(=O)CSc2nnc(-c3ccc(S(=O)(=O)N(CC)CC)cc3)n2CC)s1	i	i	nt	nt	nt	83
O=C(Nc1nc2cc3c(cc2s1)OCCO3)c1ccco1	98	82	87	i	i	100
CN1CCC(N(C)CC(O)c2ccccc2)CC1 (stereo unspecified)	i	i	i	i	i	i
COc1cc(/C=C2\SC(=O)N(CCN)C2=O)ccc1OS(=O)(=O)c1cc(C)ccc1C	82	i	i	i	i	i
COc1ccc(S(=O)(=O)NCCN2CCNC2=O)cc1OC	i	i	i	i	i	i
C[C@@H]1CCCCO[C@@H](CN(C)C(=O)Cc2ccccc2)[C@@H](C)CN([C@H](C)CO)C(=O)c2cc(NC(=O)CCC(F)(F)F)ccc2O1	i	nt	i	i	i	nt
COc1ccc(NC(=O)N(C)C[C@H]2Oc3c(NC(=O)Nc4ccccc4)cccc3C(=O)N([C@H](C)CO)C[C@H]2C)cc1	i	nt	i	nt	i	nt
O=C1CCCC2=C1C(c1ccco1)Nc1ccc(C(=O)c3ccccc3)cc1N2 (stereo unspecified)	nt	i	nt	nt	nt	i
COc1cccc(CNc2nc3cc(-c4ccc(OC)c(OC)c4)sc3c(=O)n2C)c1	i	i	i	i	i	54
Cc1ccc(C2CC(=O)c3cnc(N4CCN(c5ccccc5)CC4)nc3C2)cc1 (stereo unspecified)	i	i	nt	nt	nt	58
C[C@@H]1C(=O)N[C@H](c2ccc(F)cc2)CC=CC[C@H](C)Oc2ccccc2C(=O)N1C (mixture of isomers)	nt	nt	nt	i	i	nt
CCCCOc1ccc(C)cc1CN(CCO)CCO	nt	i	nt	nt	nt	i
O=C(NCc1ccccc1)C1=C[C@H](C2CCCCC2)C[C@H](OCCCCO)O1	i	i	i	i	i	i
O=S1(=O)C=C(Sc2nnc(-c3ccccc3)o2)c2ccccc21	nt	62	nt	nt	nt	103
SMILES	LGR2 antag	TROY signal inh	EWS-Fli block	FN deposition inh	XiGFP reactiv	TWEAK Fn14 block
CC(C)N1CCc2c(sc(NC(=O)c3ccc(C(=O)c4ccccc4)cc3)c2C(N)=O)C1	i	i	i	i	i	i
CC1=CC(C)(C)Nc2ccc(OC(=O)CN3C(=O)c4ccccc4C3=O)cc21	nt	i	i	i	i	89
C[C@H]1CN([C@@H](C)CO)C(=O)Cc2cc(NC(=O)Nc3cccc4ccccc34)ccc2O[C@@H]1CN(C)C(=O)NC1CCCCC1	i	nt	i	nt	i	nt
O=C1NCCN1CCNS(=O)(=O)c1ccc(F)cc1	i	65	i	i	i	53
C[C@H](CO)N1C[C@H](C)[C@@H](CN(C)C(=O)c2ccncc2)Oc2cc(-c3cccc(C#N)c3)ccc2S1(=O)=O	i	nt	i	nt	i	nt
O=C(Nc1nnc(/C=C/c2ccccc2)s1)c1ccco1	i	i	i	i	i	i
CC(=O)SCC(=O)N=c1sc2cc(F)ccc2n1C	nt	i	nt	nt	nt	i
Cc1ccc(NC(=O)C2Cc3ccccc3CN2C(=O)c2ccco2)cc1S(=O)(=O)N(C)C (stereo unspecified)	i	72	i	i	i	i
Cc1nc(SCCC(=O)O)c2cc(-c3ccccc3)sc2n1	i	i	63	i	i	i
O=C1/C(=C\c2cccnc2)SC(=S)N1C1CCS(=O)(=O)C1 (stereo unspecified)	54.8	i	i	nt	nt	71.1
CO[C@@H]1CN(C)C(=O)c2cc(NC(=O)Nc3ccccc3)ccc2OC[C@H](C)N(C(=O)CC2CC2)C[C@H]1C	i	nt	i	i	i	nt
COc1ccc(Nc2nc3cc(C)ccc3cc2C#N)c(OC)c1	i	i	i	i	i	i
C/C=C/c1ccc(C2[C@@H]3CN(S(=O)(=O)c4ccccc4C)C[C@H]2N3)cc1 (stereo partly specified)	i	nt	i	i	i	nt
CC(C)NC(=O)N(C)C[C@@H]1Oc2ccc(NC(=O)Nc3ccc4c(c3)OCO4)cc2CC(=O)N([C@@H](C)CO)C[C@H]1C	i	nt	i	i	i	nt
Cc1ccc(S(=O)(=O)N2CCN(C(=O)C3CCN(c4ncnc5sc(C)c(C)c45)CC3)CC2)c(C)c1	i	i	i	i	i	51
Cc1[nH]c2ccccc2c1/C=N/NC(=O)C1CC1(c1ccccc1)c1ccccc1 (stereo unspecified)	i	i	nt	i	i	66
COc1ccc2c3c([nH]c2c1)[C@@H](CO)N(C(=O)Nc1ccc(F)cc1)CC31CCN(S(=O)(=O)c2cccc(F)c2)CC1	i	nt	i	nt	i	nt
CCC(=O)Nc1ccc2c(c1)OC[C@H](C)N(Cc1ccncc1)C[C@@H](C)[C@@H](OC)CN(C)C2=O	i	nt	i	i	i	nt
Cc1ccc(/C=C2/SC(=S)N(c3ccc(S(=O)(=O)Nc4nccs4)cc3)C2=O)cc1	i	61.2	i	i	i	63.9
O=C(Nc1cc(Sc2ccccn2)cc([N+](=O)[O-])c1)c1cccc(Cl)c1	i	i	i	i	i	78
Cc1cc(N)ccc1-n1nc2ccccc2n1	i	i	i	i	i	i
